# In ChEMBL document CHEMBL2429835:
# Activity calls are given as the source filed them. The rule behind the calls is not given here.
# Tests used:
# Vero = test: Cytotoxicity against african green monkey Vero cells after 72 hrs by MTS-PMS assay; format: cell-based; conditions: Chlorocebus sabaeus
# How it was run: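 Vero cells in EMEM with 10% FBS at 37 °C, 5% CO2, diluted to 10^6 cells/mL. Exposed to 2-fold serial dilutions for 72 h at 37 °C.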
# [1] = Selectivity index, ratio of IC50 for african green monkey Vero cells to MIC90 for Mycobacterium tuberculosis H37Rv ATCC 27294 by microplate Alamar blue assay; format: functional
# [2] = test system: Mycobacterium tuberculosis; test: Antimycobacterial activity against Mycobacterium tuberculosis H37Rv ATCC 27294 by microplate Alamar blue assay; format: functional
# How it was run: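 Strain (H37Rv or ATCC single-drug-resistant isolates) grown to late log phase in 7H9 with 0.2% glycerol, 0.05% Tween80, 10% OADC. Cells washed into PBS, passed through 8 μm filter, frozen; CFU titred on 7H11 agar. MABA MIC is the lowest concentration giving ≥90% growth inhibition versus untreated controls.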
# [3] = test system: Mycobacterium tuberculosis; test: Antimycobacterial activity against Mycobacterium tuberculosis H37Rv ATCC 27294 incubated for 10 days under low oxygen condition followed by normoxic environment for 28 hrs by low oxygen recovery assay; format: functional
# How it was run: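 Luciferase (luxAB) reporter strain adapted to low oxygen in a fermenter. Exposed to samples for 10 days at 37 °C under hypoxia, then 28 h normoxic at 37 °C. Luminescence read; MIC is the lowest concentration cutting luminescence by ≥90% versus untreated cultures.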
# Candida albicans = test: Antifungal activity against Candida albicans ATCC 90028 at 100 ug/ml by broth microdilution method; format: functional, organism-based
# How it was run: (§1)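 Broth microdilution per NCCLS guidelines; growth read spectrophotometrically at 570 nm, except S. pneumoniae at 490 nm, which was tested with 2% HBL supplement. Compounds tested up to 100 μg/mL.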
# Mycobacteroides chelonae = test: Antimycobacterial activity against Mycobacterium chelonae ATCC 35752 at 100 ug/ml after 9 days by microplate Alamar blue assay; format: functional, organism-based
# How it was run: (§2)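 MABA in 7H12 (M. abscessus, M. bovis BCG) or 7H9 (others). Pre-dye incubation: M. abscessus 37 °C 3 days; BCG 37 °C 7 days; M. chelonae 30 °C 3 days; M. marinum 30 °C 5 days; M. avium and M. kansasii 37 °C 6 days. Then 20% Tween80 plus Alamar blue added: 4 h (abscessus), 6 days (chelonae), 1 day (others). Tested at 100 μg/mL.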
# Streptococcus pneumoniae = test: Antibacterial activity against Streptococcus pneumoniae at 100 ug/ml; format: functional, organism-based; how it was run: as §1
# Staphylococcus aureus = test: Antibacterial activity against Staphylococcus aureus ATCC 29213 at 100 ug/ml by broth microdilution method; format: functional, organism-based; how it was run: as §1
# Mycobacterium avium = test: Antimycobacterial activity against Mycobacterium avium ATCC 15769 at 100 ug/ml after 7 days by microplate Alamar blue assay; format: functional, organism-based; how it was run: as §2
# Enterococcus faecalis = test: Antibacterial activity against Enterococcus faecalis ATCC 29212 at 100 ug/ml by broth microdilution method; format: functional, organism-based; how it was run: as §1
# Pseudomonas aeruginosa = test: Antibacterial activity against Pseudomonas aeruginosa ATCC 27853 at 100 ug/ml by broth microdilution method; format: functional, organism-based; how it was run: as §1
# [4] = test system: Mycobacteroides abscessus; test: Antimycobacterial activity against Mycobacterium abscessus ATCC 19977 at 100 ug/ml after 7 days by microplate Alamar blue assay; format: functional
# [5] = test system: Mycolicibacterium smegmatis; test: Antimycobacterial activity against Mycobacterium smegmatis MC2 155 at 100 ug/ml after 3 days by microplate Alamar blue assay; format: functional, organism-based; conditions: str. MC2 155
# How it was run: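 MABA: 37 °C for 3 days, then Tween80 (20%) and Alamar blue added, 4 h further incubation; fluorescence read-out. Tested at 100 μg/mL.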
# Escherichia coli = test: Antibacterial activity against Escherichia coli ATCC 25922 at 100 ug/ml by broth microdilution method; format: functional, organism-based; how it was run: as §1
# Mycobacterium kansasii [6] = test: Antimycobacterial activity against Mycobacterium kansasii ATCC 12478 at 100 ug/ml after 7 days by microplate Alamar blue assay; format: functional; how it was run: as §2
# Mycobacterium marinum [7] = test: Antimycobacterial activity against Mycobacterium marinum ATCC 927 at 100 ug/ml after 6 days by microplate Alamar blue assay; format: functional, organism-based; how it was run: as §2
# Acinetobacter baumannii = test: Antibacterial activity against Acinetobacter baumannii at 100 ug/ml by broth microdilution method; format: functional, organism-based
# Mycobacterium marinum [8] = test: Antimycobacterial activity against Mycobacterium marinum ATCC 927 after 6 days by microplate Alamar blue assay; format: functional; conditions: ATCC 927, 144 h
# Mycobacterium kansasii [9] = test: Antimycobacterial activity against Mycobacterium kansasii ATCC 12478 after 7 days by microplate Alamar blue assay; format: functional; conditions: ATCC 12478, 168 h; how it was run: as §2
SMILES,IC50 (Vero),Selectivity Index [1],MIC90 [2],MIC90 [3],Activity (Candida albicans),Activity (Mycobacteroides chelonae),Activity (Streptococcus pneumoniae),Activity (Staphylococcus aureus),Activity (Mycobacterium avium),Activity (Enterococcus faecalis),Activity (Pseudomonas aeruginosa),Activity [4],Activity [5],Activity (Escherichia coli),Activity (Mycobacterium kansasii [6]),Activity (Mycobacterium marinum [7]),Activity (Acinetobacter baumannii),MIC90 (Mycobacterium marinum [8]),MIC90 (Mycobacterium kansasii [9])
CN[C@@H]1[C@H](O[C@H]2[C@H](O[C@H]3[C@H](O)[C@@H](O)[C@H](N=C(N)N)[C@@H](O)[C@@H]3N=C(N)N)O[C@@H](C)[C@]2(O)C=O)O[C@@H](CO)[C@H](O)[C@H]1O [STREPTOMYCIN],> 100 µg/mL,>833,0.12 µg/mL,1.07 µg/mL,,,,,,,,,,,,,,,
N[C@@H]1CONC1=O [CYCLOSERINE],> 100 µg/mL,>17,6.02 µg/mL,,,,,,,,,,,,,,,,
O=c1cc(-c2ccccc2)c2cc(Cl)ccc2o1,> 100 µg/mL,,> 100 µg/mL,,inactive,inactive,inactive,inactive,inactive,inactive,inactive,inactive,inactive,inactive,inactive,inactive,inactive,,
CCOC(=O)c1c(-c2ccccc2)c2cc(Cl)ccc2oc1=O,,0.82,44.7 µg/mL,37.1 µg/mL,inactive,inactive,inactive,inactive,inactive,inactive,inactive,inactive,inactive,inactive,inactive,,inactive,97.1 µg/mL,
NNC(=O)c1ccncc1 [ISONIAZID],> 100 µg/mL,,0.03 µg/mL,,,,,,,,,,,,,,,,
O=[N+]([O-])c1cn2c(n1)OC[C@@H](OCc1ccc(OC(F)(F)F)cc1)C2 [PRETOMANID],> 100 µg/mL,>5000,0.02 µg/mL,0.25 µg/mL,,,,,,,,,,,,,,,
NC[C@H]1O[C@H](O[C@H]2[C@H](O)[C@@H](O[C@H]3O[C@H](CO)[C@@H](O)[C@H](N)[C@H]3O)[C@H](N)C[C@@H]2N)[C@H](O)[C@@H](O)[C@@H]1O [KANAMYCIN],> 100 µg/mL,>154,0.65 µg/mL,,,,,,,,,,,,,,,,
O=c1cc(-c2ccccc2)c2ccc(Cl)cc2o1,30.4 µg/mL,1.27,23.9 µg/mL,21.9 µg/mL,inactive,inactive,inactive,inactive,inactive,inactive,inactive,inactive,inactive,inactive,,inactive,inactive,,49.3 µg/mL
CO[C@H]1/C=C/O[C@@]2(C)Oc3c(C)c(O)c4c(O)c(c(/C=N/N5CCN(C)CC5)c(O)c4c3C2=O)NC(=O)/C(C)=C\C=C\[C@H](C)[C@H](O)[C@@H](C)[C@@H](O)[C@@H](C)[C@H](OC(C)=O)[C@@H]1C [RIFAMPIN],> 100 µg/mL,,0.08 µg/mL,< 0.05 µg/mL,,,,,,,,,,,,,,,
CCOC(=O)c1c(-c2ccccc2)c2ccc(Cl)cc2oc1=O,39.4 µg/mL,1.1,35.9 µg/mL,23.2 µg/mL,inactive,inactive,inactive,inactive,inactive,inactive,inactive,inactive,inactive,inactive,inactive,inactive,inactive,,
